Bioassay records: PubChem BioAssay, The Scripps Research Institute Molecular Screening Center
Hits are enriched below; roughly 1.8% of the tested compounds scored in any of these assays.
NPY-Y2 PAM-ag: human NPY-Y2 potentiation or agonism, primary screen. activation, % at 3.6 µM. P49146. cells expressing NPY-Y2, potentiator/agonist read-out. 220,000 compounds, 0.45% hits. AID 1359; in the data active = activation above about 27%;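 note: cells stimulated with NPY near EC25 plus isoproterenol at EC100; 0% = vehicle plus submaximal agonist and 100% = vehicle plus saturating agonist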
Target sequence (P49146 whole entry, looked up): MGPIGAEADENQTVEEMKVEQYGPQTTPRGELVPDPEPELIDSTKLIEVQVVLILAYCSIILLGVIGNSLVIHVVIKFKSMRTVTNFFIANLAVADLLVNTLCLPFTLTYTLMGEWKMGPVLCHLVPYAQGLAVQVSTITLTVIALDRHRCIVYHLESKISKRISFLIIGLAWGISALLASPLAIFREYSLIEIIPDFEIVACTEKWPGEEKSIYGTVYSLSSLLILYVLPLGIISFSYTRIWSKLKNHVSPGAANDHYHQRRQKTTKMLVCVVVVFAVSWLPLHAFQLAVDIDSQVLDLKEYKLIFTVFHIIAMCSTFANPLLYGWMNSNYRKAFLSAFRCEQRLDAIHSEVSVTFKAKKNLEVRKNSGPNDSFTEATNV
NPY-Y2 antag: NPY-Y2 (human) receptor antagonism; inhibition, % at 2.7 µM; NPY-Y2 expressing cells, antagonist mode; AID 793; 140,000 compounds, 0.99% hits; in the data active = inhibition above about 17%;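 note: 0% = vehicle with agonist challenge and 100% = reference antagonist with challenge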
NPY-Y1 PAM-ag: potentiates or activates human NPY-Y1 receptor; P25929; NPY-Y1 expressing cells, potentiator/agonist activation; activation, % at 3.6 µM; 220,000 compounds, 0.37% hits; AID 1304; in the data active = activation above about 33%, passing the limit was not always enough;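 note: cells stimulated with NPY at EC10 then isoproterenol at EC100; 0% = low agonist plus stimulus and 100% = saturating agonist plus stimulus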
NPY Y1 blocker: blocks the human neuropeptide Y Y1 receptor | AID 1040 | 200,000 compounds, 1% hits | inhibition, % at 3.6 µM | P25929 | HEK293-CNG Y1 cells, membrane potential fluorescence; NPY at EC95, then isoproterenol;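 active = inhibition above the campaign mean inhibition of all tested compounds plus 3 SD, cut at about 20% in these data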;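 note: 0% = DMSO wells given NPY plus isoproterenol and 100% = isoproterenol alone without NPY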
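Assay system: HEK293 Y1/CNG channel cell line; Doses: single compound dose of 3.6 µM, 0.4% DMSO; Timing: dye 3 h, compound 60 min room temperature, stimulation 45 min; Technique: Membrane-potential fluorescent dye readout; Measure: % inhibition of NPY effect.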
An asterisk follows results filed as active; · = not tested or not shown.

SMILES	NPY-Y2 PAM-ag	NPY-Y2 antag	NPY-Y1 PAM-ag	NPY Y1 blocker
N#Cc1ccc(CSc2nnc(Cc3cccs3)n2Cc2ccco2)cc1	-23	17	-34	23*
COc1ccc2c(c1OC)C(=O)N1c3ccccc3C(=O)N(c3ccc(F)cc3)C21 (centres undefined)	-8	16	-14	52*
COc1ccc(NS(=O)(=O)c2cc(C)ccc2NC(=O)c2cc(C)oc2C)cc1	-22	36*	-33	23*
Cc1ccc(CN2CC(C(=O)Nc3cc(S(C)(=O)=O)ccc3Cl)CC2=O)cc1 (centres undefined)	-3	0	0	8
COC(=O)c1[nH]c2cccc(Cl)c2c1NC(=O)CN(C)C1CCCCC1	-6	1	-27	-7
COc1ccc(CNC(=O)C2CC(c3cccc(OC)c3)=NO2)cc1 (centres undefined)	-32	12	-28	12
Cc1ccc(Cn2cc(SCC(N)=O)c3ccccc32)cc1	-2	·	-9	2
O=C(NCC(=O)N(Cc1ccco1)C(C(=O)NC1CCCC1)c1ccncc1)c1cccs1 (centres undefined)	6	3	4	3
O=C(CC1C(=O)NCCN1C(=O)Nc1ccc(C(F)(F)F)cc1)Nc1ccc(F)cc1 (centres undefined)	41*	·	69*	·
CC(C)CCNC(=O)C(c1ccco1)N(Cc1cccs1)C(=O)Cn1nnc2ccccc21 (centres undefined)	-19	14	-26	24*
CCS(=O)(=O)NCCNc1ccc([N+](=O)[O-])cc1	13	·	4	1
Cc1sc(N)nc1C12CC3CC(CC(C3)C1)C2	35*	·	47*	-11
O=C(O)c1ccccc1N=Cc1c(O)n(-c2nccs2)c(=O)c2ccccc12	36	·	38	·
COc1ccc2c(C=O)cn(C)c2c1	-7	·	-4	3
O=C(Nc1cccc(C(F)(F)F)c1)C(SCCO)c1ccccc1 (centres undefined)	4	1	8	2
CC(=O)c1ccc(N2CCN(C(=S)NCCCN(C)C)CC2)cc1	4	·	19	7
Cc1n[nH]c(=S)n1/N=C/c1ccc(OCc2ccc(Cl)cc2Cl)cc1	8	12	19	1
O=C(N/N=C/c1ccccc1)c1sccc1OCc1ccc(F)cc1	-19	20*	-12	1
Oc1ccc(Nc2nc(N3CCCC3)c3ccccc3n2)cc1	-7	3	-5	2
COc1ccc(-c2csc(NC(=O)c3ccccc3NS(=O)(=O)c3ccc(F)c(F)c3)n2)cc1	94*	·	70*	3
Cc1ccccc1OCC(O)CN1CCCCC1 (centres undefined)	64*	·	89*	-12
Cc1cc(N/C(=N/S(=O)(=O)c2cc(F)ccc2F)c2ccccc2)n(-c2ccccc2)n1	-3	·	6	1
O=C1c2ccccc2C(=O)N1n1cccc1	1	0	4	-3
Cc1[nH]nc2c1C(c1ccc(N(C)C)cc1)C1=C(CC(C)(C)CC1=O)N2 (centres undefined)	-22	·	-2	20*
Cc1c(C(=O)Oc2cccc3ccccc23)cnn1-c1ccccc1	4	18*	-22	-1
SMILES	NPY-Y2 PAM-ag	NPY-Y2 antag	NPY-Y1 PAM-ag	NPY Y1 blocker
O=C(c1cccc(C(F)(F)F)c1)C1CCCN(Cc2cccn2-c2ncccn2)C1 (centres undefined)	-47	·	-28	33*
CCCCC(=O)Nc1nc2c(OC)cc([N+](=O)[O-])cc2s1	33*	·	39*	-11
c1ccc(-c2csc3ncnc(NCCN4CCOCC4)c23)cc1	1	3	1	-5
N#Cc1nc(-c2ccc(Cl)cc2)oc1NCc1ccco1	11	2	11	3
CC(C)(C)NCC(O)COc1ccc(Br)cc1 (centres undefined)	97*	·	108*	-11
CCOC(=O)C1(Cc2cccc(OC)c2)CCN(Cc2ccc3c(c2)OCCO3)CC1	-22	·	-8	11
O=C(NNC(=O)c1ccccc1O)c1ccco1	-1	·	-2	-3
Cc1ccc(NC2=NC(=S)N(CC#N)C23CCCCC3)cc1	-16	5	-14	2
Cc1cc([N+](=O)[O-])cc(C)c1OCC(=O)N/N=C/c1ccc(OC(=O)c2ccccc2Br)cc1	17	0	13	1
O=C(O)C(Cc1ccccc1)N1C(=O)/C(=C/c2cccc3ccccc23)SC1=S (centres undefined)	-22	20*	-55	10
COc1ccc(-c2csc(NC(=O)C3=NN(c4ccccc4)C(=O)CC3)n2)cc1	15	·	-7	-2
CCSc1nnc(NC(=O)NC(C)(C(F)(F)F)C(F)(F)F)s1	11	1	1	-2
CCCCn1c(=N)n(CC(O)COc2cccc(C)c2)c2ccccc21 (centres undefined)	-22	54*	-26	31*
Cc1cccc2c(=O)c(C(=O)N3CCCCCC3)c[nH]c12	-39	22*	-77	21*
Cc1cccc(N(C(=O)c2nsc(Cl)c2Cl)C(C(=O)NC2CCCC2)c2ccc(O)cc2)c1 (centres undefined)	7	3	-16	-1
CN(C)C(=O)CSc1nnc(Cc2ccc([N+](=O)[O-])cc2)o1	-5	1	-4	3
O=C(CSc1nc2ccccc2c(=O)n1Cc1ccco1)N1CCCC1	1	·	-3	-1
COC(=O)c1cc(NC(=O)CC2SC(=Nc3ccccc3)N(CCc3c[nH]c4ccccc34)C2=O)cc(C(=O)OC)c1 (centres undefined)	35*	-4	47*	-8
CC1CN(CC(O)COc2ccccc2C(C)(C)C)CC(C)O1 (centres undefined)	84*	1	100*	-15
CCOC(=O)c1cnc2c(C)c(C)ccc2c1Nc1ccc(S(=O)(=O)Nc2ncccn2)cc1	4	2	-33	-1
Cc1cccc(Oc2nc(CN3CCOCC3)nc3sc4c(c23)CCCC4)c1	-3	29*	-22	20*
Cn1cnc(NCc2ccccc2)c1[N+](=O)[O-]	-31	·	12	·
CC(=O)Oc1c(C)cc(Cl)cc1C(=O)Nc1ccc([N+](=O)[O-])cc1Cl	25	20*	-49	16
O=[N+]([O-])c1ccccc1Nc1c2ccccc2nc2ccccc12	49*	·	50*	-8
CCc1ccc2[nH]c(=O)c(CN(Cc3ccccc3OC)Cc3nnnn3Cc3ccco3)cc2c1	7	19*	-2	13
O=C(NC(c1ccc(Cl)cc1)c1c(O)ccc2ccccc12)c1ccccc1 (centres undefined)	43*	-6	41	-13
Cc1ccc(-c2[nH]nc(N)c2N=Nc2ccccc2C)cc1	-1	-3	-7	-3
Cn1c(-c2ccc(Cl)cc2)cnc1NCc1cc2c(cc1[N+](=O)[O-])OCO2	47*	0	47*	-8
COc1ccc(N2CCN(c3oc(Cc4ccccc4)nc3C#N)CC2)cc1	-11	16	-11	15
O=C(NCc1ccco1)c1ccccc1-c1nc(-c2ccc(F)cc2)no1	-12	·	-13	·
